Experimental data published in ChEMBL document CHEMBL1139058, “Synthesis, in vitro and in silico evaluation of l-tyrosine containing PPARalpha/gamma dual agonists” (2007).

Assays:
[1] = Agonist activity at human PPARgamma 1 in HEK293T cells at 50 uM by GAL4 transactivation assay relative to rosiglitazone; assay type: functional, HEK-293T
Procedure, shortened: (§1)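 HEK 293T cells grown in DMEM-10% FBS at 37 °C, 5% CO2, then plated at 50–60% confluence in DMEM with 10% delipidated FBS one day before Superfect transfection. Reagent removed after 3 h. At 42 h post-transfection, cells moved to phenol red-free DMEM-DFBS and treated 18 h with compound or vehicle. Cells lysed, luciferase measured, expressed as fold activation over untreated cells.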

[2] = target: T1, Peroxisome proliferator-activated receptor alpha (Homo sapiens) (UniProt Q07869); assay: Agonist activity at human PPARalpha in HEK293T cells at 50 uM by GAL4 transactivation assay relative to WY-14643; assay type: functional, cell-based; details: HEK-293T; procedure, shortened: as §1
T1 sequence (whole entry): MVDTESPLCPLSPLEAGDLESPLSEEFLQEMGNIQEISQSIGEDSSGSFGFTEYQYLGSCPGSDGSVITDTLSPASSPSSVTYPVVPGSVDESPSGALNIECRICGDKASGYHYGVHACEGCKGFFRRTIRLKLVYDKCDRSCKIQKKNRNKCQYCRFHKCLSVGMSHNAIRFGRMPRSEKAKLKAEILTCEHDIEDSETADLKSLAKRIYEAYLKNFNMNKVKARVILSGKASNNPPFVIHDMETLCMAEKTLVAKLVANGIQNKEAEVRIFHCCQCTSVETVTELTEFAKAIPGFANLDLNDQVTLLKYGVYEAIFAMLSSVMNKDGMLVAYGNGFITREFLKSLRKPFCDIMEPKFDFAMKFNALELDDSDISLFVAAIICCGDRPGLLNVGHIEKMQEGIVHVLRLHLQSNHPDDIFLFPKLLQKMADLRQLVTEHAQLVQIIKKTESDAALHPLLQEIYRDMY

| Activity [2] | SMILES | Activity [1] |
| --- | --- | --- |
| 2 | C/C(=C/C(=O)c1ccccc1)N[C@@H](Cc1ccc(OCCOc2ccc3c(c2)[nH]c2ccccc23)cc1)C(=O)O | 4.2 |
| 4.6 | C/C(=C/C(=O)c1ccccc1)N[C@@H](Cc1ccc(OCCOc2cccc3[nH]c4ccccc4c23)cc1)C(=O)O | 48.2 |
| 5.1 | C/C(=C/C(=O)c1ccccc1)N[C@@H](Cc1ccc(OCCCOc2cccc3[nH]c4ccccc4c23)cc1)C(=O)O | 15.1 |
| 1.2 | COC(=O)[C@H](Cc1ccc(OCCn2c3ccccc3c3ccccc32)cc1)N/C(C)=C\C(=O)c1ccccc1 | 1.9 |
| 1.9 | COC(=O)[C@H](Cc1ccc(OCCOc2ccc3c(c2)[nH]c2ccccc23)cc1)N/C(C)=C\C(=O)c1ccccc1 | 1.8 |

The next lines start with the molecule.

| SMILES | Activity [2] | Activity [1] |
| --- | --- | --- |
| C/C(=C/C(=O)c1ccccc1)N[C@@H](Cc1ccc(OCCn2c3ccccc3c3ccccc32)cc1)C(=O)O | 1.4 | 1.7 |
| O=C(C1=C(N[C@@H](Cc2ccc(OCCOc3cccc4[nH]c5ccccc5c34)cc2)C(=O)O)CCCC1)c1ccccc1 | 1.2 | 11.2 |
| O=C(C1=C(N[C@@H](Cc2ccc(OCCn3c4ccccc4c4ccccc43)cc2)C(=O)O)CCCC1)c1ccccc1 | 1 | 8.4 |
| C/C(=C/C(=O)c1ccccc1)N[C@@H](Cc1ccc(OCCOc2cc(C(F)(F)F)nc3c(C(F)(F)F)cccc23)cc1)C(=O)O | 1.1 | 2.3 |
| COC(=O)[C@H](Cc1ccc(OCCn2c3ccccc3c3ccccc32)cc1)NC1=C(C(=O)c2ccccc2)CCCC1 | 0.5 | 3 |
| COC(=O)[C@H](Cc1ccc(OCCOc2cccc3[nH]c4ccccc4c23)cc1)NC1=C(C(=O)c2ccccc2)CCCC1 | 1.4 | 4.7 |
| C/C(=C/C(=O)c1ccccc1)N[C@@H](Cc1ccc(OCCc2ccc(C(F)(F)F)cc2)cc1)C(=O)O | 0.3 | 0.7 |
| C/C(=C/C(=O)c1ccccc1)N[C@@H](Cc1ccc(OCCOc2ccc(C(=O)c3ccc(Cl)cc3)cc2)cc1)C(=O)O | 2.8 | 22.6 |
